{"source": "the RNAGym collection of RNA variant scans (doi:10.1126/science.aae0568)", "parents": {"B1": {"name": "tRNA (parent)", "chain": "GUUCCGUUGGCGUAAUGGUAACGCGUCUCCCUCCUAAGGAGAAGACUGCGGGUUCGAGUCCCGUACGGAACG"}}, "note": "This sample holds only a part of the variants without activity.", "data": [{"variants_of": "B1", "test": "yeast fitness relative to wild type (ratio to wild type); higher = fitter; tRNA-Arg(CCU), competitive growth, 37 C, YPD", "outline": "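Gene amplicons from the start population and from each of six end populations were read by 100-nucleotide paired-end sequencing. Those end populations came from pooled Saccharomyces cerevisiae strains carrying tRNA-Arg(CCU) gene variants at the native locus, competed in YPD at 37°C for 24 hours. Fitness relative to wild type was worked out from changes in genotype frequencies. Genotypes needed ≥ 100 starting reads, and estimates < 0.5 were set to 0.5.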", "values": [{"variant": "GUUCCAUUGGCGUAAUGGUAACGCGUCUCCCUCCUAAGGAGAAGCCUGCGGGUUCGAGUCCCGUACGGAACG", "note": "[G6A A45C]", "yeast fitness": 0.738}, {"variant": "GUUCCGUUGGCGUAAUGGUAACGCAUCUCGCUCAUAAGGAGAAGACUGGGGGUUCGAGUCCCGUACGGAACG", "note": "[G25A C30G C34A C49G]", "yeast fitness": "≤ 0.5"}, {"variant": "GUUCCGUUGGCGUAUUGGUAUCGCGUCUCCCUCCUAAGGAGAAGACUGCGGGUUCGAGUCCCGUACGGAACG", "note": "[A15U A21U]", "yeast fitness": 0.708}, {"variant": "GUUCCCCUCGCGUAAUGGUAACGCGUCUCCCUCCUAAGGAGAAGACUGCGGGUUCGAGUCCCGUACGGAACG", "note": "[G6C U7C G9C]", "yeast fitness": "≤ 0.5"}, {"variant": "GUUCCGUUGGCGUAAUGGUAACGCAUCUUCGUCCUAAGGAGAAGACUGCGGGUUUGAGUCCCGUACCGAACG", "note": "[G25A C29U C31G C55U G67C]", "yeast fitness": "≤ 0.5"}, {"variant": "GUUGCGUUGGCGAAAUGGUAACGCGUCUCCCUCCUAAGGAGAAGACUGCGGGUACGAGUCCCGUACGGAACG", "note": "[C4G U13A U54A]", "yeast fitness": "≤ 0.5"}, {"variant": "GUUCCGUUGGCGUAAUGGUAACGCGUCUGCCUCCUAAGGAGAAGACUGAGGGUUCGAGUCCCGUACCGAACG", "note": "[C29G C49A G67C]", "yeast fitness": "≤ 0.5"}, {"variant": "GUUCCGUUGGCGUAAUGGUAACGCGUCUCCCUCCAAAGGAGUUGACUGCGGGUUCGAGUCCCGUACGGAACG", "note": "[U35A A42U A43U]", "yeast fitness": "≤ 0.5"}, {"variant": "GCUCCGUUGGCGUGAUGGUAACGCGUCACCCUCCUAAGGAGAAGACUGCGGGUUCGAGUCCCGUACGGAACG", "note": "[U2C A14G U28A]", "yeast fitness": 0.534}, {"variant": "GUUCCGUUGGCGUAAUGGUUAAGCGUCUCCCUCCUAAGGAGAAGACUGCGGGUUCGAGUCAGGUACGAAACG", "note": "[A20U C22A C61A C62G G68A]", "yeast fitness": "≤ 0.5"}, {"variant": "GUUCCGUUGGUGUAUUGGUAACGCGUCUCCCUCCUAAGGAGAAGACUGCGGGUUCCAGUCCCGUACGGAACG", "note": "[C11U A15U G56C]", "yeast fitness": "≤ 0.5"}, {"variant": "GUUCCGUUGGCGUAAUGGUAACGCGUCUCCCUCCUUAGGAGAAGGCUGCGGGUUCGAGUCCCGUACAGAACG", "note": "[A36U A45G G67A]", "yeast fitness": "≤ 0.5"}, {"variant": "GUUCCGUUGCCGUAAUGGUAACGCGUUUCCCUCCUAAGGUGAAGUCUACGGGUUCGAGUCCCGUACGGAACG", "note": "[G10C C27U A40U A45U G48A]", "yeast fitness": "≤ 0.5"}, {"variant": "GUUCCGUUGGGGUAAUGGUAACGCGUCUCCUUCCUAAGGAGAAGACUGCGGGUUCGAGUCCCGUACCGAACG", "note": "[C11G C31U G67C]", "yeast fitness": 0.632}, {"variant": "GUUCCGUUGGCGUAAUGGUAACGCGUCUCCCUCCUAAGGAGACGAUUGCGGGUUCGAGUCCCGUACGGAACG", "note": "[A43C C46U]", "yeast fitness": 1.03}, {"variant": "GUUCCGUUGGCGUAAUGGUAACGCGUCUCCCUCCUAAGGAGAAGACUGCGGGUUCGAGUCCCAUACGGAUCG", "note": "[G63A A70U]", "yeast fitness": 0.816}, {"variant": "GUUGCGUUGGCCUAAUGGUAACGCGUCUCCCUCCUAAGGAGAAGAUUGCGGGUUCGAGUCCCGUACGGAACG", "note": "[C4G G12C C46U]", "yeast fitness": "≤ 0.5"}, {"variant": "GUUCCGUUGGCGUAAUGGUAAAGCGUCCCCCUCCUAAGGAGAAGACUGCGGGUUCGAGUCCCGUACAGAACG", "note": "[C22A U28C G67A]", "yeast fitness": 0.538}, {"variant": "GUUCGGGUGGCGUAAUGGUAACGCGUCUCCCUCCUAAGGAGAAGACUGCGGGUUCGAGUCCCGUACGGAACG", "note": "[C5G U7G]", "yeast fitness": 0.564}, {"variant": "GUUCCGUUCGCGUUAUGGUACCGCGUCUCCCUCCUAAGGAGAAGACUGCGGGUUCGAGUCACGUACGGAACG", "note": "[G9C A14U A21C C61A]", "yeast fitness": 0.81}, {"variant": "GUUCCGUUGGCGUAAUGGUAACGCGUCUCCCUCCUAAGGAGAAGACUGCGGGUUCGACUCCCGUACGGUACG", "note": "[G58C A69U]", "yeast fitness": 0.846}, {"variant": "GUUCCGUUGGCGUAAUGGUAACGUGUCUCCCUCCUAAGGAGAAGACUGCGGGUUCGAGUUCCGUACGGAACG", "note": "[C24U C60U]", "yeast fitness": 0.797}, {"variant": "GUUCCGUUGGCGUAAUGGUAACGCGCCUCCCUCCUAAGGAGAAGACUGCGGGUUCGAGUCGCAUACGGUACG", "note": "[U26C C61G G63A A69U]", "yeast fitness": 0.532}, {"variant": "GUUCCGUUGGCCUAAUGGUAACGCGUCUCCCUCCUAAGGAGACGACUGCGGGUUCGAGUCCCGUACGGAACG", "note": "[G12C A43C]", "yeast fitness": 0.825}, {"variant": "GUUCCGUUGGCGUAAUGGUAACGGGUCUCCCUCCUAGGGAGAAGACCGCGGGUUCGAGACCCGUACAGAACG", "note": "[C24G A37G U47C U59A G67A]", "yeast fitness": "≤ 0.5"}, {"variant": "GUUCCGUUGGCGUAAUGGUAACGCGUCUCCCUCCUAAGGUGAAGACUGCGGGUUCGAGCCCCGUACGAAACG", "note": "[A40U U59C G68A]", "yeast fitness": 0.569}, {"variant": "GUUCCGUUGGUGUAAUGGUAACGCGUCUCCCUCCUAAGGAGAAGUCUGCGGGUUCGAGUCCCGUUCGGAACG", "note": "[C11U A45U A65U]", "yeast fitness": 0.82}, {"variant": "GUUCCGUUGGCGUAAUGGCAACGCGUCUCCCUCCUAAGGAGAAGACUGCGCGUUCGAGUCCCGUACGGAACG", "note": "[U19C G51C]", "yeast fitness": 0.519}, {"variant": "GUUCCGUUGGAGUAAUGAUAACGCGUCUCCCUCCUAAGGAGAAGACUGCGGGUUCGAAUCCCGCACGGAACG", "note": "[C11A G18A G58A U64C]", "yeast fitness": "≤ 0.5"}, {"variant": "GUUCCGUUGGCGUAAUGGUAACGCGUCUUCCUCCUAAGAAGAAGACUGCGGGUUCGAGUCCCGUACAGAACG", "note": "[C29U G39A G67A]", "yeast fitness": 0.565}, {"variant": "GUUCCGUUGGCGUAAUGGUAACGCGUCUCCCUCCUAAGGAGAUGACUGCGGGUUAGAGUCCCGUUCGGAACG", "note": "[A43U C55A A65U]", "yeast fitness": 0.515}, {"variant": "GUUCCGUUGGUGUAAUGGUAAAGCGUCUGCCUUCUAAGGAGAAGACUGCGGGUUCGAGUCCCGUACGGACCG", "note": "[C11U C22A C29G C33U A70C]", "yeast fitness": 0.551}, {"variant": "GCUCCGUUGGCGUAAUGGUAACGCGUCUCCCUCCUAAGGAGAAGACAGAGGGUUCGAGUCCCGUACGGAACG", "note": "[U2C U47A C49A]", "yeast fitness": "≤ 0.5"}, {"variant": "GUUCCGUUGGCGUAAUGGUAAGGCGUCUCCCUCCUAAGGAGAGGACUGCGGGUUUGAGUCCCGGACGGAACG", "note": "[C22G A43G C55U U64G]", "yeast fitness": "≤ 0.5"}, {"variant": "GUUCCGUUGGCGUAGUGGUAACGCGUCUCCCUCCUUAGGAGAAGACUGCGGGUUCGAGACCCGUACGGAACG", "note": "[A15G A36U U59A]", "yeast fitness": "≤ 0.5"}, {"variant": "GUUCCGUUGGCGUAAUGGUAACGCGUCUGCCUGCGAAGGAGAAAACUGCGGGUUCGAGUCCCGUACAGAACG", "note": "[C29G C33G U35G G44A G67A]", "yeast fitness": "≤ 0.5"}, {"variant": "GUUCCGUCGGCGUAAUGGUAAAGCGUCUCCCUCCUCAGGAGAAGACUGCGGGUUGGAGUCCCGUGGGGAACG", "note": "[U8C C22A A36C C55G A65G C66G]", "yeast fitness": "≤ 0.5"}, {"variant": "GUUCCGUUGGCGCAAUGGUAACGUGUCUCCCUCCUAAGGAAAAGACUGCGGGUUCGAGUCCAGUACGGAACG", "note": "[U13C C24U G41A C62A]", "yeast fitness": "≤ 0.5"}]}]}
